This excerpt belongs to a sample that is enriched for hits.
Fibroblast inh – blocks proliferation of human lung fibroblasts | LL 47 human lung fibroblast viability, ATP luminescence; active compounds read low | AID 719 | viability, % at 10 µM | 85,000 compounds, 1.1% hits;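 active means viability at or below 50% in the single dose screen; inactive means viability above 50%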;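 further: compound exposure lasted 72 h before the ATP readout; 100% = median luminescence of untreated cell-only wells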
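Material: human LL 47 lung fibroblast cells; quantity: 1,150 cells/well; medium: IMEM plus 15% FBS; doses: 0.1% DMSO in all compound wells; timing: overnight attachment after seeding, then 72 h compound exposure at 37 °C; detection: CellTiter-Glo luminescence; measure: % viability of median cell-only signal; controls: cell-only wells, no compound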
HCT116 PTEN-null – growth suppressors of cells with PTEN tumor suppressor deletion | HCT116 PTEN-null viability, CellTiter-Glo, 60 h; active compounds read low | viability, % at 10 µM | 140,000 compounds, 1.2% hits | AID 827;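 active means viability at or below a set limit, 4 SD under the median of all tested compounds, cut at about 3.7% in these data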;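 further: PTEN knockout HCT116 line with beta catenin targeted HCT116 as companion control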
bCat KO growth – beta-catenin-lacking colon tumor cell growth suppression. 140,000 compounds, 1.5% hits. HCT116 beta-catenin knockout viability, CellTiter-Glo, 60 h; active compounds read low. viability, % at 10 µM. AID 818;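 active means viability at or under a set limit, the compound median less 4 SD, cut at about 6% in these data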;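 further: 0% = Hyamine 1622 control at 20 µM and 100% = untreated cell control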
HUVEC inhibit – inhibitors of human endothelial cell proliferation | viability, % at 10 µM (by protocol) | AID 648 | 86,000 compounds, 1.1% hits | HUVEC proliferation, CellTiter-Glo luminescence, 72 h; active compounds read low;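 active means viability at or below 30%; inactive means viability above 30%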;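 further: 100% = median luminescence of DMSO-only cell control wells on each plate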
H69AR growth 86K – blocks growth of human H69AR lung tumor cells | viability, % at 10 µM | H69AR lung tumor viability, ATP luminescence, 72 h; active compounds read low | 85,000 compounds, 6% hits;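 active means viability at or below 40%; inactive means viability above 40%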;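 further: multidrug resistant small cell line overexpressing MRP-1 efflux transporter; 100% = mean luminescence of untreated control wells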
An asterisk follows results filed as active; / = no result given.

SMILES | Fibroblast inh | HCT116 PTEN-null | bCat KO growth | HUVEC inhibit | H69AR growth 86K
CC(NC(=O)C1CCCN(C(=O)N(C)C)C1)c1ccccc1 (stereo not drawn) | 101 | 95 | 95 | 90 | 99
COc1cccc(N2CC(O)=C(c3nc4ccccc4c(=O)[nH]3)C2=N)c1 | 66 | 17 | 18 | 62 | 29*
Cc1cc(C)cc(Oc2cc(NC(=O)c3cn(C)nc3C)cc([N+](=O)[O-])c2)c1 | / | 91 | 97 | / | /
c1ccc(CCNc2ncnc3scc(C4COc5ccccc5O4)c23)cc1 (stereo not drawn) | 97 | 50 | 55 | 87 | 28*
O=C(CSc1nc(C2CCCCC2)n(-c2ccccc2)n1)NCC(F)(F)F | / | 83 | 91 | / | /
Cc1ccc(Nc2nc(N3CCN(C)CC3)nc(N)c2[N+](=O)[O-])cc1C | / | 71 | 70 | / | /
O=C(OCn1ncc(Cl)c(Cl)c1=O)c1ccccc1Cl | / | 7 | 3.9* | / | /
COc1cc(C(=O)N2CCN(c3ccc(C)cc3C)CC2)cc(OC)c1OC | 62 | 18 | 16 | 61 | 19*
CCOc1cc(/C=C2\CCC/C(=C\c3cc(Cl)c(O)c(OCC)c3)C2=O)cc(Cl)c1O | / | 1.7* | 2.0* | / | /
CCOC(=O)c1c(NC(=O)CSc2nnnn2-c2ccc3c(c2)OCO3)sc(C)c1C | 92 | 89 | 92 | 84 | 60
COc1ccccc1Nc1nc(-c2sc(NC(=O)c3ccco3)nc2C)cs1 | / | 56 | 47 | / | /
COc1ccc(CCn2c(N)c(C(=O)NCc3ccco3)c3nc4ccccc4nc32)cc1OC | 111 | 25 | 35 | 80 | 24*
Clc1ccc(-c2nc3cnccn3c2Nc2ccc3c(c2)OCO3)cc1 | 94 | 24 | 29 | 91 | 25*
Cc1ccc(C(C)C)c(OCCNc2nc3c(c(=O)n(C)c(=O)n3C)n2C)c1 | 75 | / | / | 76 | 96
COc1ccccc1N1CCN(CC(=O)c2c(C)n(C)c3ccccc23)CC1 | 100 | 64 | 73 | 102 | 70
COc1ccc(N2CCN(c3oc(Cc4ccccc4)nc3C#N)CC2)cc1 | 96 | 60 | 64 | 82 | 35*
COc1ccccc1C1C(C#N)=C(N)N(c2cccnc2)C2=C1C(=O)CC(C)(C)C2 (stereo not drawn) | 106 | 92 | 88 | 80 | 62
CC(=O)OCCCNc1cc(Sc2ccc(Cl)cc2)c2nonc2c1[N+](=O)[O-] | / | 1.6* | 1.5* | / | /
Cc1ccc(-n2c(C)cc(/C=C3\NC(=O)NC3=O)c2C)c(C)c1 | / | 84 | 85 | / | /
CCOC(=O)N1CCN(C(=O)c2cn(C)c(=O)c3c2c2ccccc2n3C)CC1 | 96 | 66 | 84 | 94 | 40*
O=c1nc2n(c3sc4c(c13)CCC4)Cc1ccccc1-2 | 98 | / | / | 92 | 95
COc1ccc(Cl)cc1Nc1nc(-c2sc(NC(=O)c3ccccc3)nc2C)cs1 | / | 1.1* | 1.2* | / | /
C=C1C(=O)[C@@]23[C@H](O)C[C@@H]4C(C)(C)CC[C@H](O)[C@@]4(C)[C@@H]2CC[C@@H]1[C@H]3O | / | 1.3* | 2.1* | / | /
CCn1c(SCC(=O)Nc2nc(-c3ccc(C)cc3)cs2)nnc1-c1ccccc1O | 97 | 19 | 15 | 70 | 29*
COc1ccc(N(C(=O)Cc2cccs2)C(C(=O)NC2CCCCC2)c2cccn2C)cc1OC (stereo not drawn) | 95 | 81 | 94 | 92 | 76
SMILES | Fibroblast inh | HCT116 PTEN-null | bCat KO growth | HUVEC inhibit | H69AR growth 86K
CCOC(=O)c1sc(NC(=O)Nc2ccc(Cl)cc2)nc1C | / | 20 | 30 | / | /
O=[N+]([O-])/C=C/c1cn(Cc2ccc(F)cc2)c2ccccc12 | / | 1.4* | 1.9* | / | /
CC1=CC(C)(C)N(S(=O)(=O)c2ccc(C)cc2)c2cc(C)ccc21 | 52 | 14 | 11 | 44 | 35*
NC1C2CN(c3nc4c(cc3F)c(=O)c(C(=O)O)cn4-c3ccc(F)cc3F)CC12 (stereo not drawn) | / | 17 | 29 | / | /
CCc1ccc(C(=O)COC(=O)CNC(=O)COc2ccccc2)cc1 | / | 99 | 89 | / | /
CCCNC(=O)COC(=O)c1[nH]c(C)c(C(=O)OCC)c1C | 100 | 93 | 77 | 101 | 95
CCOc1ccc(CCNC(=O)c2cc3ccccn3n2)cc1OCC | 91 | 90 | 85 | 112 | 99
Oc1ccc(CNc2ccccc2)c2cccnc12 | 88 | 5 | 7 | 71 | 36*
Cc1noc2ncnc(Sc3ccc(Cl)cc3)c12 | 57 | 83 | 83 | 47 | 1.8*
COc1ccc(C2C(=O)N(C3CCCCC3)CC(=O)N2C2CCCC2)cc1 (stereo not drawn) | 93 | 78 | 76 | 101 | 50
COc1cc(CNCc2ccccn2)ccc1OCc1ccc(Cl)cc1Cl | / | 3.5* | 2.4* | / | /
